Test results as given in ChEMBL document CHEMBL1671641, “1,5-benzodiazepines, a novel class of hepatitis C virus polymerase nonnucleoside inhibitors” (Antimicrob Agents Chemother, 2008).

Experiments:
[1] = (§1) Cytotoxicity against LTR-Luc transfected human MT4 cells […] after 3 days by ATPLite assay; assay type: cell-based
[2] = Cytotoxicity against CMV-Luc transfected human HuH7 cells after 5 days; assay type: cell-based, Huh-7; details: for CC50 at 120 h: CMV-Luc transfected HuH7 cells; for CC50: huh-7, 120 h, 120 h
Hepatitis C virus [3] = assay: Antiviral activity against Hepatitis C virus 1b infected in human HuH7 cells assessed as inhibition of viral replication after 3 days by luciferase reporter assay; assay type: functional, organism-based, Hepacivirus hominis, genotype 1b, Huh-7
Outline: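 HCV 1b subgenomic luciferase reporter replicon (clone ET) cells, 2,500 per well, were exposed to a nine-point 1/4 dilution series for 3 days. Replication was read as luciferase activity. Values are means ± SD from 2 to 23 independent experiments run in quadruplicate.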

MT4 = assay: as §1; assay type: cell-based; details: mt4, 72 h, 72 h
Hepatitis C virus [4] = assay: Inhibition of Hepatitis C virus 1b J4 recombinant NS5B Cdelta 21 RNA dependent RNA polymerase overexpressed in Escherichia coli BL21 (DE3) by RdRp primer-dependent transcription assay; set-up: species or system Hepatitis C virus subtype 1b
Hepatitis C virus [5] = assay: Ratio of EC50 for Hepatitis C virus 796 infected in HuH7 cells to EC50 for Hepatitis C virus 796 harboring NNI P495L mutant site in NS5B infected in HuH7 cells; assay type: functional, Hepacivirus hominis, Huh-7
Outline: (§2)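 NS5B NNI-site mutations were introduced into the genotype 1b ET subgenomic luciferase replicon by site-directed mutagenesis. RNA was made by in vitro transcription and tested in a transient-replication assay.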

Hepatitis C virus [6] = assay: Ratio of EC50 for Hepatitis C virus 796 infected in HuH7 cells to EC50 for Hepatitis C virus 796 harboring NNI M423T mutant site in NS5B infected in HuH7 cells; assay type: functional, Hepacivirus hominis, Huh-7; outline: as §2
Hepatitis C virus [7] = assay: Ratio of EC50 for Hepatitis C virus 796 infected in HuH7 cells to EC50 for Hepatitis C virus 796 harboring NNI M414Q mutant site in NS5B infected in HuH7 cells; assay type: functional, Hepacivirus hominis, Huh-7; outline: as §2
Hepatitis C virus [8] = assay: Ratio of EC50 for Hepatitis C virus 796 infected in HuH7 cells to EC50 for Hepatitis C virus 796 harboring NNI Y448A mutant site in NS5B infected in HuH7 cells; assay type: functional, Hepacivirus hominis, Huh-7; outline: as §2
Hepatitis C virus [9] = assay: Ratio of EC50 for Hepatitis C virus 796 infected in HuH7 cells to EC50 for Hepatitis C virus 796 harboring NNI H95R mutant site in NS5B infected in HuH7 cells; assay type: functional, Hepacivirus hominis, Huh-7; outline: as §2
Hepatitis C virus [10] = assay: Ratio of EC50 for Hepatitis C virus 796 infected in HuH7 cells to EC50 for Hepatitis C virus 796 harboring NNI C316Y mutant site in NS5B infected in HuH7 cells; assay type: functional, Hepacivirus hominis, Huh-7; outline: as §2
Hepatitis C virus [11] = assay: Inhibition of Hepatitis C virus 1b J4 recombinant NS5B Cdelta 21 RNA dependent RNA polymerase overexpressed in Escherichia coli BL21 (DE3) assessed as [alpha-33P]UTP incorporation by RdRp primer-independent transcription assay; set-up: species or system Hepatitis C virus subtype 1b
Outline: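 De novo (primer-independent) RdRp assay: 190 nM NS5BΔ21 (1b J4) with 86 nM HCV 3′ UTR template RNA, 0.5 mM each ATP/GTP/CTP, 10 μM UTP plus [α-³³P]UTP, in 20 mM Tris-HCl pH 7.5, 1 mM DTT, 5 mM MgCl₂, 20 mM NaCl. Incubated 2 h at room temperature, stopped with EDTA/tRNA, TCA-precipitated on filters, and scintillation-counted. Quadruplicate.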

Hepatitis C virus [12] = assay: Inhibition of Hepatitis C virus 1b J4 recombinant NS5B Cdelta 21 RNA dependent RNA polymerase overexpressed in Escherichia coli BL21 (DE3); set-up: species or system Hepatitis C virus subtype 1b

## CC(=O)N1c2ccccc2NC2=C(C(=O)CC(C)(C)C2)C1c1ccc(OCc2ccccc2)cc1Cl (stereo in doubt; 5)
[1]
  CC50 at 72 h: 16.7 µM
[2]
  CC50 at 120 h: 35.5 µM

## CC(=O)N1c2cccc(O)c2NC2=C(C(=O)CC(C)(C)C2)C1c1ccc(OCc2ccccc2)cc1Cl (stereo in doubt; 7)
Hepatitis C virus [3]; Hepatitis C virus, genotype 1b, Huh-7, 72 h
  EC50: 1.43 µM
[1]
  CC50 at 72 h: 17.8 µM
[2]
  CC50 at 120 h: 13.4 µM

## CC(=O)N1c2ccccc2NC2=C(C(=O)CC(C)(C)C2)C1c1ccc(OCc2ccccc2)cc1Cl (single isomer, unassigned; 5b)
Hepatitis C virus [3]; huh-7
  EC50: 3.9 µM
MT4
  CC50: 17.3 µM
[2]
  CC50: 53.7 µM
Hepatitis C virus [4]
  IC50: 83.1 µM

## c1ccc2occc2c1 [BENZOFURAN]
Hepatitis C virus [5]
  fold change (FC): 10
Hepatitis C virus [6]
  fold change (FC): 10
Hepatitis C virus [7]
  fold change (FC): 10
Hepatitis C virus [8]
  fold change (FC): 10
Hepatitis C virus [9]
  fold change (FC): 10
Hepatitis C virus [10]
  fold change (FC): 10

## CC(C)C[C@@]1(C(=O)O)C[C@H](C#N)[C@H](c2nccs2)N1C(=O)c1ccc(C(C)(C)C)cc1 [ACYL PYRROLIDINE]
Hepatitis C virus [5]
  fold change (FC): 10
Hepatitis C virus [6]
  fold change (FC): 10
Hepatitis C virus [7]
  fold change (FC): 10
Hepatitis C virus [8]
  fold change (FC): 10
Hepatitis C virus [9]
  fold change (FC): 10
Hepatitis C virus [10]
  fold change (FC): 10

## CC(=O)N1c2ccccc2NC2=C(C(=O)CC(C)(C)C2)C1c1ccc(OCc2ccccc2)c(Cl)c1 (single isomer, unassigned; 4b)
Hepatitis C virus [3]; huh-7
  EC50: 0.6 µM
MT4
  CC50: 12.9 µM
[2]
  CC50: 21.2 µM
Hepatitis C virus [4]
  IC50: 35.9 µM
Hepatitis C virus [11]
  IC50: > 32 µM

## CC(=O)N1c2ccccc2NC2=C(C(=O)CC(C)(C)C2)C1c1ccc(OCc2ccccc2)cc1 (single isomer, unassigned; 3a)
Hepatitis C virus [3]; huh-7
  EC50: 15.3 µM
MT4
  CC50: 22.2 µM
[2]
  CC50: 19.2 µM
Hepatitis C virus [4]
  IC50: 1 µM
Hepatitis C virus [11]
  IC50: 0.54 µM

## CC(=O)N1c2ccccc2NC2=C(C(=O)CC(C)(C)C2)C1c1ccc(OCc2ccccc2)cc1Cl (single isomer, unassigned; 5a)
Hepatitis C virus [3]; huh-7
  EC50: 9.3 µM
MT4
  CC50: 19.5 µM
[2]
  CC50: 49 µM
Hepatitis C virus [4]
  IC50: 0.33 µM

## CC(=O)N1c2ccccc2NC2=C(C(=O)CC(C)(C)C2)C1c1ccc(OCc2ccccc2)cc1 (stereo in doubt; 3)
Hepatitis C virus [12]
  IC50: 3 µM
Hepatitis C virus [3]; huh-7
  EC50: 5.8 µM
[1]
  CC50 at 72 h: 32 µM
[2]
  CC50 at 120 h: 32 µM

## CC(=O)N1c2ccccc2NC2=C(C(=O)CC(C)(C)C2)C1c1ccc(OCc2ccccc2)cc1 (single isomer, unassigned; 3b)
Hepatitis C virus [3]; huh-7
  EC50: 2 µM
MT4
  CC50: 18.3 µM
[2]
  CC50: 19.7 µM
Hepatitis C virus [4]
  IC50: 86.7 µM
Hepatitis C virus [11]
  IC50: 79.1 µM

## c1ccc2[nH]ccc2c1 [INDOLE]
Hepatitis C virus [5]
  fold change (FC): 10
Hepatitis C virus [6]
  fold change (FC): 10
Hepatitis C virus [7]
  fold change (FC): 10
Hepatitis C virus [8]
  fold change (FC): 10
Hepatitis C virus [9]
  fold change (FC): 10
Hepatitis C virus [10]
  fold change (FC): 10

## CC(=O)N1c2ccccc2NC2=C(C(=O)CC(C)(C)C2)C1c1ccc(OCc2ccccc2)c(Cl)c1 (stereo in doubt; 4)
Hepatitis C virus [3]; huh-7
  EC50: 2.2 µM
[1]
  CC50 at 72 h: 22.1 µM
[2]
  CC50 at 120 h: 40.2 µM

## CC(C)N(c1cc(-c2ccccc2)sc1C(=O)O)C(=O)[C@H]1CC[C@H](C)CC1
Hepatitis C virus [5]
  fold change (FC): 10
Hepatitis C virus [6]
  fold change (FC): 10
Hepatitis C virus [7]
  fold change (FC): 10
Hepatitis C virus [8]
  fold change (FC): 10
Hepatitis C virus [9]
  fold change (FC): 10
Hepatitis C virus [10]
  fold change (FC): 10
